# Key:
# [1] = molecular target: T1, Spermidine synthase (Rattus norvegicus) (UniProt Q99MI5); test: Compound was tested for its effect on rat prostatic spermidine synthase at 0.1 mM
# T1 sequence (whole entry): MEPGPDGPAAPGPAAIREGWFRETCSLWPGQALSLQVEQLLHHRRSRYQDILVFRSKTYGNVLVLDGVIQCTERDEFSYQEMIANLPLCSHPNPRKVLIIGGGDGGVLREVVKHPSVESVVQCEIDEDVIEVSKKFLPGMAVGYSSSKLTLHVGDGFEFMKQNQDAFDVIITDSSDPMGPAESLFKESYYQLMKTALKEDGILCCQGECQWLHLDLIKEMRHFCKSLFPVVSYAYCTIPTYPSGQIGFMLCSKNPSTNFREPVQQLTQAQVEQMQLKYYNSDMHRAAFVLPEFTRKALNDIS
# Method in brief: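 Rat prostate spermidine synthase preparation with 20 μM 14C-S-methyladenosylhomocysteamine and 1 mM putrescine, inhibitor at 0.1 mM. Incubation at 37 °C for 15 min; radiolabelled spermidine formed was measured.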
# [2] = molecular target: T1, Spermidine synthase (Rattus norvegicus); test: Substrate activity for Prostatic spermidine synthase product formation in rat
# Method in brief: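 Substrate test: 0.13 mM S-methyladenosylhomocysteamine or analogue with 0.6 mM [14C]putrescine (spermidine synthase) or [14C]spermidine (spermine synthase). Enzyme was 1.57 mg rat ventral prostate soluble supernatant protein or 0.09 mg enzyme purified 30-fold from bovine brain soluble fraction. Incubated 20 min at 37 °C, stopped with perchloric acid, and labelled polyamines measured by paper electrophoresis.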
# [3] = test system: Spermine synthase (Rattus norvegicus); test: Substrate activity for Prostatic spermine synthase product formation in rat
# [4] = molecular target: T1, Spermidine synthase (Rattus norvegicus); test: Substrate activity for the Bovine brain spermidine synthase product formation; settings: Bos taurus; target entry is the homologue from another species
# [5] = test system: spermine synthase (Bos taurus); test: Compound was tested for its effect on Bovine brain spermine synthase at 0.1 mM
# [6] = test system: spermine synthase (Bos taurus); test: Compound was tested for its effect on Bovine brain spermine synthase at 0.4 mM
# [7] = test system: spermine synthase (Bos taurus); test: Compound was tested for its effect on Bovine brain spermine synthase at 1.0 mM
# [8] = test system: spermine synthase (Bos taurus); test: Compound was tested for its effect on Bovine brain spermine synthase at 0.01 mM
# [9] = test system: spermine synthase (Rattus norvegicus); test: Compound was tested for its effect on rat prostatic spermine synthase at 0.1 mM
# Mus musculus [10] = organism: Mus musculus; test: Effect on putrescine polyamine accumulation in concanavalin A stimulated lymphocytes at 0.20 mM
# Mus musculus [11] = organism: Mus musculus; test: Effect on putrescine polyamine accumulation in concanavalin A stimulated lymphocytes at 0.35 mM
# Mus musculus [12] = organism: Mus musculus; test: Effect on putrescine polyamine accumulation in concanavalin A stimulated lymphocytes at 0.50 mM
# Mus musculus [13] = organism: Mus musculus; test: Effect on spermidine polyamine accumulation in concanavalin A stimulated lymphocytes at 0.02 mM
# Mus musculus [14] = organism: Mus musculus; test: Effect on spermidine polyamine accumulation in concanavalin A stimulated lymphocytes at 0.05 mM
# Mus musculus [15] = organism: Mus musculus; test: Effect on putrescine polyamine accumulation in concanavalin A stimulated lymphocytes at 0.02 mM
# Mus musculus [16] = organism: Mus musculus; test: Effect on putrescine polyamine accumulation in concanavalin A stimulated lymphocytes at 0.05 mM
# Mus musculus [17] = organism: Mus musculus; test: Effect on putrescine polyamine accumulation in concanavalin A stimulated lymphocytes at 0.10 mM
# Mus musculus [18] = organism: Mus musculus; test: Effect on spermidine polyamine accumulation in concanavalin A stimulated lymphocytes at 0.10 mM
# Mus musculus [19] = organism: Mus musculus; test: Effect of the addition of stimulated spermine on the intracellular concentration in concanavalin A stimulated lymphocytes in the absence of compound at 24 hours
# Mus musculus [20] = organism: Mus musculus; test: Effect of the addition of stimulated spermine on the intracellular concentration in concanavalin A stimulated lymphocytes in the absence of compound at 48 hours
# Mus musculus [21] = organism: Mus musculus; test: Effect of the addition of stimulated spermidine on the intracellular concentration in concanavalin A stimulated lymphocytes in the absence of compound at 48 hours
# Mus musculus [22] = organism: Mus musculus; test: Effect of the addition of stimulated putrescine on the intracellular concentration in concanavalin A stimulated lymphocytes in the absence of compound at 48 hours
# Mus musculus [23] = organism: Mus musculus; test: Effect of the addition of stimulated spermine (50 uM) on the intracellular concentration in concanavalin A stimulated lymphocytes in the absence of compound at 48 hours
# Mus musculus [24] = organism: Mus musculus; test: Effect of the addition of stimulated spermidine on the intracellular concentration in concanavalin A stimulated lymphocytes in the presence of spermine (50 uM) at 48 hours
# Mus musculus [25] = organism: Mus musculus; test: Effect of the addition of stimulated spermidine on the intracellular concentration in concanavalin A stimulated lymphocytes in the presence of compound (0.5 mM) at 48 hours
# Mus musculus [26] = organism: Mus musculus; test: Effect of the addition of stimulated spermidine on the intracellular concentration in concanavalin A stimulated lymphocytes in the presence of compound (0.5 mM) at 24 hours
# Mus musculus [27] = organism: Mus musculus; test: Effect of the addition of stimulated spermidine on the intracellular concentration in concanavalin A stimulated lymphocytes in the presence of spermidine (50 uM) at 48 hours
# Mus musculus [28] = organism: Mus musculus; test: Effect of the addition of stimulated spermidine on the intracellular concentration in concanavalin A stimulated lymphocytes in the presence of compound (0.5 mM) and spermine (50 uM) at 48 hours
# Mus musculus [29] = organism: Mus musculus; test: Effect of the addition of stimulated spermidine on the intracellular concentration in concanavalin A stimulated lymphocytes in the presence of compound (0.5 mM) and putrescine (50 uM) at 48 hours
# Mus musculus [30] = organism: Mus musculus; test: Effect of the addition of stimulated spermidine on the intracellular concentration in concanavalin A stimulated lymphocytes in the presence of compound (0.5 mM) and spermidine (50 uM) at 48 hours
compound,measurement,setting,value
CC(N)CC[S+](C)C[C@H]1O[C@@H](n2cnc3c(N)ncnc32)[C@H](O)[C@@H]1O.[I-] (stereo not given in full),Activity,[1],76%
same,Activity,[2],56 pmol/min
same,Activity,[3],0%
same,Activity,[4],25 pmol/min
same,Activity,[5],88%
same,Activity,[6],58%
same,Activity,[7],23%
same,Activity,[8],102%
same,Activity,[9],66%
same,Level,Mus musculus [10],6.8 pmol/g DNA
same,Level,Mus musculus [11],4.2 pmol/g DNA
same,Level,Mus musculus [12],3.5 pmol/g DNA
same,Level,Mus musculus [13],67.3 pmol/g DNA
same,Level,Mus musculus [14],39.8 pmol/g DNA
same,Level,Mus musculus [15],17.8 pmol/g DNA
same,Level,Mus musculus [16],11 pmol/g DNA
same,Level,Mus musculus [17],8.9 pmol/g DNA
same,Level,Mus musculus [18],38.7 pmol/g DNA
same,Polyamine,Mus musculus [19],38.6 pmol/g
same,Polyamine,Mus musculus [20],59.8 pmol/g
same,Polyamine,Mus musculus [21],90.5 pmol/g
same,Polyamine,Mus musculus [22],13.3 pmol/g
same,Polyamine,Mus musculus [23],98.2 pM/g
same,Polyamine,Mus musculus [24],38.2 pmol/g
same,Polyamine,Mus musculus [25],19.3 pmol/g
same,Polyamine,Mus musculus [26],17.5 pmol/g
same,Polyamine,Mus musculus [27],157 pmol/g
same,Polyamine,Mus musculus [28],20 pM/g
same,Polyamine,Mus musculus [29],21.7 pmol/g
same,Polyamine,Mus musculus [30],26.2 pmol/g

# — ChEMBL document CHEMBL1121830, “Inhibitors of polyamine biosynthesis. 9. Effects of S-adenosyl-L-methionine analogues on mammalian aminopropyltransferases in vitro and polyamine biosynthesis in transformed lymphocytes” (1981)
